Screening data from PubChem BioAssay.
An excerpt weighted towards active compounds, which were near 3.7% of everything screened.
Kir21 inh: inhibitors of mouse Kir2.1 inward-rectifier potassium channel; B-score at 10 µM; HEK293-Kir2.1, FluxOR thallium flux fluorescence; stronger effect = lower value; 310,000 tested, 0.85% active; Inward rectifier potassium channel 2 (Mus musculus), P35561;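 active means fluorescence ratio B-score at or below minus 3 SD of library scores, with starting-brightness B-score within 2 SD, cut at about -4.2 in these data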;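 further: channel flux triggered by added potassium and thallium sulfate stimulus; B-score of peak minus minimum fluorescence over baseline after thallium stimulus; more negative B-score means stronger Kir2.1 block with less thallium influx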
Target sequence (P35561 whole entry, looked up): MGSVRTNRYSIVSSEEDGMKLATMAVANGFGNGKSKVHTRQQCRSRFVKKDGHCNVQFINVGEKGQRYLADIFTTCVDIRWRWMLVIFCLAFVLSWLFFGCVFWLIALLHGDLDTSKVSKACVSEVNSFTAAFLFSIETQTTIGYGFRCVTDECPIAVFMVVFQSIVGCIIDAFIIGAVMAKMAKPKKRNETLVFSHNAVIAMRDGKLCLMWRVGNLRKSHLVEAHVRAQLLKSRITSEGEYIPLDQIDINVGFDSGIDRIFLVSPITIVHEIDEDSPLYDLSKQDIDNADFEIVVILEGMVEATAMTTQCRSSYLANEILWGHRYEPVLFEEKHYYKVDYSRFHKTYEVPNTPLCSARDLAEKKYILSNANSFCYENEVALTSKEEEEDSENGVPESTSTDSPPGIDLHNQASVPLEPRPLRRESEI
KCNQ1 act: potentiators or activators of KCNQ1 channel, primary screen, cell-based, thallium flux, high-throughput; Potassium voltage-gated channel subfamily KQT member 1 (Homo sapiens), P51787; CHO-K1 KCNQ1, thallium flux FluxOR fluorescence; stronger effect = higher value; B-score at 10 µM; 310,000 tested, 0.35% active; AID 2648, 2010;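 active means fluorescence ratio B-score, a plate-corrected score, at least three library SD, with initial intensity B-score within 5 SD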
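Doses: Single concentration per compound, DMSO matched to controls | Test system: KCNQ1-transfected CHO-K1 cells | Timing: 90 min dye loading and 20 min compound exposure, both at room temperature | Measured by: Kinetic FluxOR thallium fluorescence, 10-s 1-Hz baseline, 110-s post-stimulus read | Medium: Assay buffer with matched DMSO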
KCNK3 inh: human KCNK3 channel inhibitors, primary screen, CHO cells, FluxOR thallium flux, B-score | Potassium channel subfamily K member 3 (Homo sapiens), O14649 | FluxOR fluorescence; stronger effect = lower value | B-score at 10 µM | 340,000 tested, 0.84% active;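 active means B-score under library mean minus 4 SD, starting fluorescence ratio at most library mean plus 5 SD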;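 further: more negative B-score means stronger inhibition of thallium flux through KCNK3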
hERG protect: hERG rescue from dofetilide block, primary screen, cell-based, CHO-hERG, FluxOR thallium flux, dofetilide IC70; dofetilide IC70 present; 310,000 tested, 0.51% active; Voltage-gated inwardly rectifying potassium channel KCNH2 (Homo sapiens), Q12809; activation (rescue from dofetilide block), less the hit threshold, % at 10 µM; AID 1511, 2009;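 active means activation above the mean of controls blocked by dofetilide plus 5 SD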;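 further: thallium influx through hERG after potassium depolarization seen as dye fluorescence rise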
KCNQ1 block: inhibitors of human KCNQ1 channel, primary screen, cell-based, thallium flux, high-throughput | Potassium voltage-gated channel subfamily KQT member 1 (Homo sapiens), P51787 | CHO-K1 KCNQ1, FluxOR thallium flux fluorescence; stronger effect = higher value | B-score at 10 µM | 310,000 tested, 1.3% active | AID 2642, 2010;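 active means compounds whose thallium flux B-score, printed positive for inhibition, exceeds three library SD while starting fluorescence stays within three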;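 further: channel opened by potassium depolarization with thallium stimulus after 20 min compound exposure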
KCNK9 block: KCNK9 potassium channel inhibitors, primary screen, HEK293 cells, thallium flux; Potassium channel subfamily K member 9 (Homo sapiens), Q9NPC2; FluxOR thallium flux fluorescence; stronger effect = lower value; B-score at 10 µM; 310,000 tested, 1.2% active;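 active means ratio B-score over 3 SD below the library mean, with starting fluorescence within 5 SD of its mean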;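 further: negative B-score means less thallium flux so channel inhibition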
KCNK9 inh conf: KCNK9 potassium channel inhibitors, confirmation, HEK293 cells, thallium flux, duplicate | 4,900 tested, 43% active | shares compounds with KCNK9 block | inhibition, % at 10 µM | AID 492992, 2010 | FluxOR thallium flux fluorescence;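 active means thallium signal inhibited by more than 5 SD of the compound-free buffer control wells, on both duplicate plates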;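 further: 0% = assay buffer control wells without compound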
Kir21 sel: mouse Kir2.1 channel inhibition, confirmation, selectivity assay for KCNK9 modulator project, cell-based, HEK293, thallium flux | inhibition, % at 10 µM | AID 492993, 2010 | Kir2.1 cells, FluxOR thallium flux fluorescence | shares compounds with KCNK9 block | 4,900 tested, 4% active;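 active means thallium signal drop more than 5 SD beyond the mean of the no-compound control wells, seen in both duplicate plates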;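 further: signal is fluorescence rise after thallium addition divided by baseline fluorescence; plate controls were assay buffer only for no effect and full block by chlorpromazine control for full effect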
KCNK9 uninduced: thallium flux in non-induced HEK293 cells, confirmation, counter-screen for KCNK9 inhibitor project, cell-based, second counter screen, non-induced KCNK9-HEK293; shares compounds with KCNK9 block; FluxOR thallium flux; inhibition, % at 10 µM; 4,900 tested, 40% active; AID 492997, 2010;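 active means thallium signal drop beyond 5 SD of the untreated control mean, on both duplicate plates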;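 further: plate controls were buffer only IC0 wells for no effect and SID17386958 at its maximal inhibitory level for full effect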
An asterisk follows results filed as active; i = inactive; · = no result given.

SMILES	Kir21 inh	KCNQ1 act	KCNK3 inh	hERG protect	KCNQ1 block	KCNK9 block	KCNK9 inh conf	Kir21 sel	KCNK9 uninduced
COc1ccc(NC(=O)CN(C)C(=O)Cc2n[nH]c(=O)c3ccccc23)cc1	1.2	i	i	-13	i	i	·	·	·
O=[N+]([O-])c1ccccc1SN(Cc1ccccc1)c1ccccn1	0.58	i	i	-6	i	-8.6*	40%*	i	44%*
CC(C)C(=O)N1CCN(c2ccccc2NC(=O)c2ccc(C#N)cc2F)CC1	-1.1	i	i	-20	i	i	i	i	i
Cc1ccc(C(=O)Nc2nnc(NC(=S)Nc3ccccc3)s2)cc1	-1.2	i	i	-12	i	i	i	i	i
CCOC(=O)c1c(C)[nH]c(C)c1C(=O)CSc1nc2ccccc2c(=O)n1-c1ccccc1C	0.63	i	i	-12	i	-9.6*	32%*	i	34%*
CCOC(=O)c1c(NS(=O)(=O)c2ccc(Br)cc2)sc2c1CCC2	0.18	56*	i	62*	i	i	i	i	i
CC(/C=N/Nc1nc(N2CCCCC2)nc(N2CCCCC2)n1)=C\c1ccccc1	-0.02	i	i	-7	i	-12*	55%*	i	27%*
Cc1cc(C)n(-c2nc(NCCC(C)C)c3c4c(sc3n2)COC(C)(C)C4)n1	1.6	i	i	-13	i	-12*	58%*	i	32%*
COc1ccccc1NS(=O)(=O)c1cc(NC(=O)C2CCC2)ccc1N1CCCCC1	0.6	i	i	-10	i	-8.5*	34%*	i	26%*
CSc1ccc(Cl)c(C(=O)NCCCn2ccnc2)c1	-0.04	i	i	-1	i	i	·	·	·
COc1ccccc1NC(=O)N1CCCC(CNC(=O)c2ccccc2Cl)C1 (stereo not drawn)	0	i	i	-2	i	i	·	·	·
C=CCOC(=O)C1=C(C)OC(N)=C(C#N)C1c1c(C)nn(-c2ccccc2)c1Cl (stereo not drawn)	-0.88	i	-10*	-7	i	-8.4*	50%*	i	34%*
O=S(=O)(c1ccc(Cl)s1)N1CCN(Cc2ccccc2)CC1	-0.01	i	i	-7	i	i	i	i	i
NS(=O)(=O)c1ccc(NCc2cc(Cl)ccc2OCc2ccccc2F)cc1	-0.57	i	i	-8	i	-15*	50%*	i	41%*
CCN1/C(=C/c2ccc3ccccc3[n+]2CC)C=Cc2ccccc21	-13*	i	-9*	-38	13*	-18*	86%*	94%*	59%*
CC(C)CNC(=S)NNC(=O)c1csc2c1CCC(C)C2 (stereo not drawn)	-0.92	i	i	-8	i	i	·	·	·
CC(O)CNc1nc(Cl)c(C#N)s1 (stereo not drawn)	0.13	i	i	-7	i	i	·	·	·
COc1ccc(NC(=O)CN(C)C(=O)c2ccc3[nH]c4c(c3c2)CC(C)CC4)cc1 (stereo not drawn)	0	i	i	-13	i	i	·	·	·
CC(OC(=O)CSc1ccccc1)C(=O)NC1CCCCC1C (stereo not drawn)	·	·	i	·	·	·	·	·	·
CCCC[C@@H]1C[C@H]1[C@@H](NC(=O)c1cccs1)c1ccc(Cl)cc1	-0.64	i	·	-23	10*	-11*	52%*	i	50%*
O=C(CCN1C(=O)/C(=C/c2ccccc2F)SC1=S)NCCCn1ccnc1	-1.9	i	i	-9	i	i	·	·	·
